Measured values reported in ChEMBL document CHEMBL1148117, “Synthesis and structure-activity relationship study of lamellarin derivatives” (J Nat Prod, 2002).
pIC50: −log10 of the molar value.

Assays:
HeLa = assay: Cytotoxicity against human HeLa cells assessed as inhibition of colony formation after 5 to 8 days by colony assay; type: functional, cell-based
Outline: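 HeLa cells were seeded at 100-150 cells per well and grown with a range of compound concentrations in MEM with 10% fetal calf serum for 5-8 days at 37 °C under 5% CO2/95% air. Colonies were stained with 1% methylene blue in 50% methanol and counted; a cluster of 40 or more cells counted as one colony.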

XC = assay: Cytotoxicity against rat XC cells assessed as inhibition of colony formation after 5 to 8 days by colony assay; type: functional, cell-based
Outline: (§1)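 Colony-formation assay: 100-150 cells per well grown with varying concentrations of compound for 5-8 days at 37 °C under 5% CO₂/95% air. Colonies were stained with 1% methylene blue in 50% methanol and counted, with clusters of 40 or more cells scored as colonies. IC50 was estimated from dose-response curves.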

Vero = assay: Cytotoxicity against african green monkey Vero cells assessed as inhibition of colony formation after 5 to 8 days by colony assay; type: cell-based; details: Chlorocebus sabaeus; outline: as §1
MDCK [1] = assay: Cytotoxicity against MDCK cells assessed as inhibition of colony formation after 5 to 8 days by colony assay; type: cell-based; details: Canis lupus familiaris; outline: as §1
[2] = tested on: Human immunodeficiency virus 1; assay: Antiviral activity against HIV1 in cell cultures assessed as inhibition of viral replication; type: functional, organism-based
MDCK [3] = assay: Cytotoxicity against MDCK cells at 1 mM by MTT assay; type: cell-based, Canis lupus familiaris; details: dog, 1000 µM

SMILES | pIC50 (HeLa) | other results
COc1cccc(-c2c3c4cc(OC)c(O)cc4oc(=O)c3n3ccc4cc(O)c(OC)cc4c23)c1 | 7.15 | –
CO[C@@]12[C@H](COC(N)=O)C3=C(C(=O)C(C)=C(N)C3=O)N1C[C@@H]1N[C@@H]12 [MITOMYCIN] | 7.17 | –
COc1cc(-c2c3c4ccccc4oc(=O)c3n3ccc4cc(O)c(OC)cc4c23)ccc1O | 5.40 | –
COc1cc2c(cc1O)oc(=O)c1c2c(-c2ccc(O)cc2)c2c3cc(OC)c(O)cc3ccn21 | 7.42 | –
COc1cc2c(cc1O)oc(=O)c1c2c(-c2ccc(OC)c(OC)c2)c2c3cc(OC)c(OC)cc3ccn21 | 5.60 | –
O=c1oc2cc(O)c(O)cc2c2c(-c3ccc(O)c(O)c3)c3c4cc(O)c(O)cc4ccn3c12 [LAMELLARIN H] | < 4.00 | –
O=c1oc2ccccc2c2c(-c3ccc(O)c(O)c3)c3c4cc(O)c(O)cc4ccn3c12 | 5.96 | –
COc1ccc(-c2c3c4cc5c(cc4oc(=O)c3n3ccc4cc(OC)c(OC)cc4c23)OCO5)cc1OC | < 4.00 | –
CC(=O)Oc1ccc(-c2c3c4cc(OC(C)=O)c(OC(C)=O)cc4oc(=O)c3n3ccc4cc(OC(C)=O)c(OC(C)=O)cc4c23)cc1OC(C)=O | 4.96 | –
COc1ccc(-c2c3c4ccccc4oc(=O)c3n3ccc4cc(OC)c(OC)cc4c23)cc1OC | 5.24 | pIC50 (XC): 5.25; pIC50 (Vero): 5.33; pIC50 (MDCK [1]): 5.25
COc1ccc(-c2c3c4cc(OC)c(OS(=O)(=O)O)cc4oc(=O)c3n3ccc4cc(OC)c(OC)cc4c23)cc1O | – | pIC50 [2]: 5.10
COc1cc(-c2c3c4ccc(O)cc4oc(=O)c3n3ccc4cc(O)c(OC)cc4c23)ccc1O | 7.40 | –
COc1ccc2oc(=O)c3c(c(-c4ccc(O)c(OC)c4)c4c5cc(OC)c(O)cc5ccn43)c2c1 | 6.07 | –
COc1cc(-c2c3c4cc(OC)c(O)cc4oc(=O)c3n3ccc4cc(O)c(OC)cc4c23)ccc1O [LAMELLARIN D] | 7.98 | pIC50 (XC): 7.91; pIC50 (Vero): 7.98; pIC50 (MDCK [1]): 7.65; Activity (MDCK [3]): Non-toxic
